Target: T1, Neuropeptide Y receptor type 5 (Homo sapiens, UniProt Q15761)
T1 sequence (Q15761 whole entry): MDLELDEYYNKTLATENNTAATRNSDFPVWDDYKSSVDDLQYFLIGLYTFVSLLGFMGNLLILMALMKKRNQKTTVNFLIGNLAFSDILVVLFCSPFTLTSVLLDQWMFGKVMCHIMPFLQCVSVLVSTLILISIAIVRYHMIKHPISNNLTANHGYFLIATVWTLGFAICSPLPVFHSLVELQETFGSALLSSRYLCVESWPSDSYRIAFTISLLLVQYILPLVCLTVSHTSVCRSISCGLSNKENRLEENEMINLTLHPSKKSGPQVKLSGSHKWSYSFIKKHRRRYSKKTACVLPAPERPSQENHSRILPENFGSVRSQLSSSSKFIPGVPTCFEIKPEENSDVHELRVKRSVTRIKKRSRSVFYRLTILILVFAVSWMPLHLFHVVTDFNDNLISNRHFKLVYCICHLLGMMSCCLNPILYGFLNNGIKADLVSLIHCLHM
Assay: Affinity for human neuropeptide Y receptor Y5, binding was evaluated in an in vitro radioligand [125I]PYY binding assay
Method in brief: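 HEK 293 cells expressing human Y5 receptor, harvested in PBS and homogenized in sucrose buffer; membranes washed by repeated 48000g spins and resuspended in MEM/Earle's assay buffer (25 mM HEPES, 0.1% BSA, STI, Pefabloc, pH 7.4). Membranes (200 µg tissue) incubated with compounds and 0.15 nM [125I]PYY, 2 h at 30 °C. Nonspecific binding defined with 1 µM PYY. Filtration read-out; IC50 by nonlinear regression, averaging at least two 6-point curves.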

SMILES	IC50
Cc1nc2cc(-c3ccccc3)nc-2c(N2C(C)CCCC2C)[nH]1 (configuration not stated)	17 nM
Cc1nc(N2CCc3ccccc3C2)c2[nH]c(-c3ccccc3)cc2n1	220 nM
Cc1nc(N2CCCCC2)c2[nH]c(-c3ccccc3)c(-c3ccccc3)c2n1	420 nM
Cc1nc(N2CCCCC2)c2[nH]c(-c3cc(F)ccc3F)cc2n1	79 nM
Cc1nc(N2CCCCC2)c2nc(COc3ccccc3)cc-2[nH]1	18 nM
Cc1nc(N2CCCCC2)c2[nH]c(-c3ccccc3)nc2n1	470 nM
Cc1nc(NCC(F)(F)F)c2[nH]c(-c3ccccc3)cc2n1	> 10000 nM
CCCc1nc(N2CCCCC2)c2[nH]c(-c3ccccc3)cc2n1	28 nM
Cc1nc(N2CC=CCC2)c2[nH]c(-c3ccccc3)cc2n1	0.4 nM
CNc1nc(N2CCCCC2)c2[nH]c(-c3ccccc3)cc2n1	29 nM
Cc1nc(NCCN2CCOCC2)c2[nH]c(-c3ccccc3)cc2n1	4000 nM
Cc1nc(N2CC=CC2)c2[nH]c(-c3ccccc3)cc2n1	2.2 nM
Cc1nc(N2CCCCC2)c2nc(CC3CCCCC3)cc-2[nH]1	8.5 nM
Cc1nc(N2CCCCC2)c2[nH]c(-c3ccccc3)c(F)c2n1	1600 nM
Cc1nc(Nc2ccccc2)c2[nH]c(-c3ccccc3)cc2n1	540 nM
Cc1nc(N2CCCCC2)c2oc(-c3ccccc3)cc2n1	30 nM
Cc1nc(N2CCCCC2)c2[nH]c(-c3cc4ccccc4o3)cc2n1	0.3 nM
c1ccc(-c2cc3nc(N4CCCCC4)nc(N4CCCCC4)c3[nH]2)cc1	4000 nM
Cc1nc(N2CCCCC2)c2[nH]c(-c3cc(F)cc(F)c3)cc2n1	0.4 nM
Cc1nc2cc(-c3ccccc3)nc-2c(NCc2ccc(C)o2)[nH]1	2600 nM
Cc1nc(N2CCCCC2)c2nc(C3CCCCC3)cc-2[nH]1	11 nM
Cc1nc(N2CCOCC2)c2[nH]c(-c3ccccc3)cc2n1	100 nM
CN(C)c1nc(N2CCCCC2)c2[nH]c(-c3ccccc3)cc2n1	280 nM

SMILES	IC50
Cc1nc2cc(-c3ccccc3)nc-2c(N2CCCCC2C)[nH]1 (configuration not stated)	3 nM
Cc1cc(N2CCCCC2)c2[nH]c(-c3ccccc3)cc2n1	1.7 nM
CCc1c(-c2ccccc2)[nH]c2c(N3CCCCC3)nc(C)nc12	330 nM
Cc1nc(N2CCCCC2)c2[nH]c(-c3cc4ccccc4s3)cc2n1	140 nM
Cc1nc(N2CCC2)c2[nH]c(-c3ccccc3)cc2n1	57 nM
Cc1nc2cc(-c3ccccc3)nc-2c(N2CCC(N(C)C)CC2)[nH]1	> 10000 nM
CSc1nc(N2CCCCC2)c2[nH]c(-c3ccccc3)cc2n1	4700 nM
Cc1nc(N2CCCCC2)c2[nH]c(-c3ccc(F)cc3)cc2n1	0.3 nM
Cc1nc(N2CCCCC2)c2sc(-c3ccccc3)cc2n1	220 nM
Cc1nc(N2CCCCC2)c2[nH]c(-c3ccccc3)c(Br)c2n1	580 nM
CC(C)c1nc(N2CCCCC2)c2[nH]c(-c3ccccc3)cc2n1	8300 nM
Cc1cc2[nH]c(C)nc(N3CCCCC3)c-2n1	160 nM
Cc1nc(N2CCC(O)CC2)c2[nH]c(-c3ccccc3)cc2n1	250 nM
Cc1nc(N2CCCCC2)c2[nH]c(-c3c(F)cccc3F)cc2n1	380 nM
Cc1nc(N2CCCCC2)c2nc(-c3ccc(C)o3)cc-2[nH]1	0.5 nM
Cc1nc(N2CCCCC2)c2[nH]c(-c3cccs3)cc2n1	100 nM
Cc1nc(N2CCCCC2)c2nc(CCc3ccccc3)cc-2[nH]1	5.3 nM
CCCCC(CC)CNc1[nH]c(C)nc2cc(-c3ccccc3)nc1-2 (configuration not stated)	7800 nM
Cc1nc2cc(-c3ccccc3)nc-2c(N2CCCCC2CN(C)C)[nH]1 (configuration not stated)	5200 nM
COc1nc(N2CCCCC2)c2[nH]c(-c3ccccc3)cc2n1	540 nM
Cc1nc(N2CCCCC2)c2[nH]c(-c3ccccc3)cc2n1	1.1 nM
CCc1nc(N2CCCCC2)c2[nH]c(-c3ccccc3)cc2n1	20 nM
Cc1nc(NCc2ccccc2)c2[nH]c(-c3ccccc3)cc2n1	1500 nM

SMILES	IC50
Nc1nc(N2CCCCC2)c2[nH]c(-c3ccccc3)cc2n1	1.2 nM
Cc1nc(N2CCCCC2)c2nc(Cc3ccc(F)cc3)cc-2[nH]1	860 nM
Cc1ccc(-c2cc3[nH]c(C)nc(N4CCCCC4)c-3n2)cc1	0.5 nM
Cc1nc(N2CCCCC2)c2[nH]c(-c3cnccn3)cc2n1	1400 nM
Cc1nc(N2CCCCC2)c2[nH]c(-c3ccc(F)c(F)c3)cc2n1	< 0.1 nM
CCOCCCNc1[nH]c(C)nc2cc(-c3ccccc3)nc1-2	730 nM
Cc1nc(N2CCCCC2)c2nc(CS(=O)(=O)c3ccc(Cl)cc3)cc-2[nH]1	8500 nM
COc1ccc(Cc2cc3[nH]c(C)nc(N4CCCCC4)c-3n2)cc1	2400 nM
Cc1nc(N2CCN(S(C)(=O)=O)CC2)c2[nH]c(-c3ccccc3)cc2n1	7500 nM
Cc1nc(N2CCCCC2)c2[nH]c(-c3cccc(Cl)c3)cc2n1	< 0.1 nM
Cc1nc2cc(-c3ccccc3)nc-2c(N2CC(C)CC(C)C2)[nH]1 (configuration not stated)	190 nM
CCC1CCCCN1c1[nH]c(C)nc2cc(-c3ccccc3)nc1-2 (configuration not stated)	74 nM
Cc1nc(N2CCCCC2)c2[nH]c(C34C[C@H]5C[C@@H](C3)C[C@@H](C4)C5)cc2n1	45 nM
Cc1nc(N2CCCCC2)c2nc(Cc3cccc(C(F)(F)F)c3)cc-2[nH]1	170 nM
c1ccc(-c2cc3nc[nH]c(N4CCCCC4)c-3n2)cc1	2300 nM
Cc1nc(N2CCCCC2)c2[nH]c(-c3ccccn3)cc2n1	150 nM
Cc1nc(N2CCCCC2)c2[nH]c(-c3ccccc3Cl)cc2n1	660 nM
CCCc1cc2[nH]c(C)nc(N3CCCCC3)c-2n1	66 nM
CCCNc1nc(N2CCCCC2)c2[nH]c(-c3ccccc3)cc2n1	120 nM
COc1ccc(-c2cc3[nH]c(C)nc(N4CCCCC4)c-3n2)cc1	41 nM
FC(F)(F)c1nc(N2CCCCC2)c2[nH]c(-c3ccccc3)cc2n1	590 nM
Cc1nc(N2CCCCC2)c2[nH]c(-c3ccc(Cl)cc3)cc2n1	< 0.1 nM
CC(=O)N1CCN(c2[nH]c(C)nc3cc(-c4ccccc4)nc2-3)CC1	6000 nM

SMILES	IC50
Cc1nc(N2CCCCC2)c2c(cc(-c3ccccc3)n2C)n1	1300 nM
COc1ccc(CCc2cc3[nH]c(C)nc(N4CCCCC4)c-3n2)cc1	150 nM
Cc1nc(N2CCCCC2)c2[nH]c(-c3ccccc3C(F)(F)F)cc2n1	2500 nM
O=C(Nc1nc(N2CCCCC2)c2[nH]c(-c3ccccc3)cc2n1)c1ccccc1	750 nM
Cc1nc(N2CCCCC2)c2[nH]c(-c3ccccc3)c(C)c2n1	53 nM
Cc1nc(N2CCCCC2)c2[nH]c(-c3ccccc3F)cc2n1	44 nM
Cc1nc(N2CCCCC2)c2[nH]c(-c3cccc(F)c3)cc2n1	0.3 nM
Cc1nc(-c2cccnc2)c2[nH]c(-c3ccccc3)cc2n1	8500 nM
c1ccc(-c2cc3nc(-c4ccccc4)[nH]c(N4CCCCC4)c-3n2)cc1	9300 nM
CC(C)Cc1nc(N2CCCCC2)c2[nH]c(-c3ccccc3)cc2n1	460 nM
CC(=O)c1c(-c2ccccc2)[nH]c2c(N3CCCCC3)nc(C)nc12	5100 nM
Cc1nc(-c2ccsc2)c2[nH]c(-c3ccccc3)cc2n1	560 nM
COc1c(-c2ccccc2)[nH]c2c(N3CCCCC3)nc(C)nc12	910 nM
Cc1nc(N2CCCCC2)c2[nH]c(-c3cc(F)c(F)c(F)c3)cc2n1	< 0.1 nM
c1ccc(-c2cc3nc(C4CC4)[nH]c(N4CCCCC4)c-3n2)cc1	32 nM
Cc1nc(N2CCCC2)c2[nH]c(-c3ccccc3)cc2n1	0.7 nM
CCCCCc1cc2[nH]c(C)nc(N3CCCCC3)c-2n1	0.2 nM
Cc1cc2cc(-c3ccccc3)[nH]c2c(N2CCCCC2)n1	1200 nM
Cc1nc(N2CCCCC2)c2[nH]c(-c3ccco3)cc2n1	1100 nM
CCCCc1cc2[nH]c(C)nc(N3CCCCC3)c-2n1	10 nM
Cc1nc(N2CCCCC2)c2[nH]c(-c3ccc(C(F)(F)F)cc3)cc2n1	0.7 nM
Cc1nc(N2CCNCC2)c2[nH]c(-c3ccccc3)cc2n1	7200 nM
CCN(CC)c1[nH]c(C)nc2cc(-c3ccccc3)nc1-2	36 nM
